Compounds with a hit are over-represented: about 0.57% of the library has one in this group of screens.
Arrestin-AP2 inh – inhibitors of beta-arrestin/AP2 binding, primary screen, biochemical, GPCR trafficking, flow cytometry; beta-arrestin 1 C-terminal peptide binding to AP2 beta2-adaptin appendage (human); inhibition, % at 10 µM; AID 504490, 2011; FITC-arrestin peptide / GST-AP2 beads; AP2 beta2 appendage carries R879A mutation; 340,000 tested, 0.31% active;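 active = inhibition above a set limit, near 3 SD of compounds lacking own fluorescence, cut at about 54% in these data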;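 also: plate controls were DMSO wells for no effect and 5 µM unlabelled arrestin peptide for full effect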
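Material – AP2 appendage R879A on GSH beads · Buffer or medium – PBS with 0.05% Tween 20 and 0.1% BSA · Probe or stimulus – fluorescein-tagged arrestin peptide at 50 nM final · Incubation – compound with beads 12 min RT, then probe 1 h RT · Detection – high-throughput flow cytometry of beads, ex 488, em 535 nm · Evaluation – percent response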
VLA-4 inh – inhibition in human VLA-4 binding assay, primary screen, VLA-4 allosteric modulator project, MLPCN library, flow cytometry, VLA-4 expressing cells; AID 2557, 2010; 330,000 tested, 0.2% active; inhibition, % (about 7 µM as worked out from the volumes in the protocol); ligand binding flow cytometry; in the data active = inhibition above about 50%
pCIP destab – p/CIP-EGFP fusion destabilizers, primary screen, fluorescence, F442A cells. Q05BA5. 16 h. decrease of EGFP signal, % at 10 µM. 290,000 tested, 0.01% active;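 active = EGFP signal decrease of at least 30% at 10 µM or well 3 SD below plate mean, unless failing retest; inactive = the rest, including hits failing retest or dose response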
Target sequence (Q05BA5 1-1403): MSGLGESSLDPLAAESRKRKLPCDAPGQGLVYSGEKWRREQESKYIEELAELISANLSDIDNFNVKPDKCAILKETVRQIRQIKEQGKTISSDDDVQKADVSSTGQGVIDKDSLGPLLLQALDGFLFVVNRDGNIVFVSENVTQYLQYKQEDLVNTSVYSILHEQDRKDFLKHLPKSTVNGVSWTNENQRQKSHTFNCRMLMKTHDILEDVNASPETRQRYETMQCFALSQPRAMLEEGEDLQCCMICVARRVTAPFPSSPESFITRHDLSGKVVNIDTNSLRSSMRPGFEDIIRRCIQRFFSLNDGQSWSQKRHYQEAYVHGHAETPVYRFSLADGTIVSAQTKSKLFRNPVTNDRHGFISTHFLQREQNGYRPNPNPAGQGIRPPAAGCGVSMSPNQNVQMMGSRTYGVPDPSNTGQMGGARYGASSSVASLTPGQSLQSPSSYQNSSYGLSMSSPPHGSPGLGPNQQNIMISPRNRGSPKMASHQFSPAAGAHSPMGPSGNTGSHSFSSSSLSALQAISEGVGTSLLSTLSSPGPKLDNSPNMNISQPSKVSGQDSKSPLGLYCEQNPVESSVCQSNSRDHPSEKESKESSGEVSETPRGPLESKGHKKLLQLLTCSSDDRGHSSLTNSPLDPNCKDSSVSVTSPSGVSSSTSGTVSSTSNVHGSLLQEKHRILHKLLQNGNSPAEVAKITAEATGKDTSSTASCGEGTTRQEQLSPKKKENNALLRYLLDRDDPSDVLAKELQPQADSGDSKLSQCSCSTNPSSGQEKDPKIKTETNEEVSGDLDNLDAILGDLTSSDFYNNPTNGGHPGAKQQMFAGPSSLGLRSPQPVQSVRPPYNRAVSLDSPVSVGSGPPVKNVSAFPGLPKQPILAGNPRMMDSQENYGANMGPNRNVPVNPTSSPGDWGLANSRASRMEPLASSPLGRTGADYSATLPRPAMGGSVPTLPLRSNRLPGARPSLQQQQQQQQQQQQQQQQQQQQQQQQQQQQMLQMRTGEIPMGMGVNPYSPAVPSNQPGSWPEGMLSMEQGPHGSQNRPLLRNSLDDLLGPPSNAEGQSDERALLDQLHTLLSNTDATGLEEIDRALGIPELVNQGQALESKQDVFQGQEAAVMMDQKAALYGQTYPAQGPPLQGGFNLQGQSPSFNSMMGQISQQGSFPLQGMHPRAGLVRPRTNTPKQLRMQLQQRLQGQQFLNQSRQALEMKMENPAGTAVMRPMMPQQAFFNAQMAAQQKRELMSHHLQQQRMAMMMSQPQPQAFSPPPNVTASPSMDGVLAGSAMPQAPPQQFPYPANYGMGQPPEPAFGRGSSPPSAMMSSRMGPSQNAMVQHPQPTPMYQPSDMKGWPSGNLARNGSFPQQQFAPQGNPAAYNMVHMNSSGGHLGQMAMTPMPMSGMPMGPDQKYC
GASC-1 inh – inhibitors of GASC-1 histone demethylase, primary screen, biochemical, fluorescence, DELFIA europium; 330,000 tested, 0.069% active; GST-JMJD2C(1-420) H3K9me3 demethylation; Lysine-specific demethylase 4C (Homo sapiens), Q9H3R0; inhibition, % at 2.35 µM; AID 2099, 2009;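 active = more than half of a compound's replicate wells show inhibition beyond 50%, single wells judged on their own value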;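 also: signal counts dimethyl H3K9 product captured on neutravidin plate; 0% = median of DMSO wells and 100% = 0.3 times that DMSO median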
Arr-AP2 CP1 – inhibitors of arrestin peptide binding to AP2, confirmation, biochemical, cherry pick 1, flow cytometry beads; GST-AP2 beads, FITC arrestin peptide binding; GST-fused beta2-adaptin appendage, R879A mutant; inhibition, % at 10 µM; 1,300 tested, 2% active; shares compounds with Arrestin-AP2 inh;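 active = inhibition above a set limit, roughly 3 SD of non-fluorescent compound noise, cut at about 38% in these data; inactive = inhibition at or below that limit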;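 also: loss of bead fluorescence from 50 nM FITC arrestin peptide bound to appendage; 0% = negative control wells and 100% = excess unlabelled arrestin peptide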
GST GSH counter – GST-fluorescein capture on glutathione beads, confirmation, artefact control for arrestin-AP2 inhibitor project, biochemical, cherry pick 1, flow cytometry; shares compounds with Arrestin-AP2 inh; GST-fluorescein binding to GSH beads, fluorescence, counter-screen; inhibition, % at 10 µM; 1,300 tested, 2% active; AID 588338, 2011;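 active = inhibition above 50%, about 3 SD of the inhibition seen with non-fluorescent compounds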;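 also: fluorescein maleimide labelled GST captured on 4 micron glutathione beads; higher means more loss of bead fluorescence from quenching or blocked binding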
An asterisk follows results filed as active.

What do the screens show for `Cn1nccc1C(=O)N1CCN(c2cccc(C(F)(F)F)c2)CC1`?
Arrestin-AP2 inh: -8.3; VLA-4 inh: -3.4; pCIP destab: -9.6; GASC-1 inh: 1.6

What do the screens show for `O=C(COC(=O)c1ccc(O)cc1)Nc1cc(C(F)(F)F)ccc1Cl`?
Arrestin-AP2 inh: -14.0; VLA-4 inh: -1.1; pCIP destab: -6.5; GASC-1 inh: -2.6

How did O=C1c2oc3ccc(F)cc3c(=O)c2C(c2cccc(O)c2)N1CCCN1CCOCC1 (stereo not drawn) do in these assays?
Arrestin-AP2 inh: 5.6; VLA-4 inh: -18.0; pCIP destab: 5.7; GASC-1 inh: 1.3

How did Cn1ccnc1SCc1cn2ccccc2n1 do in these assays?
Arrestin-AP2 inh: 83.0*; VLA-4 inh: -3.7; pCIP destab: -2.6; GASC-1 inh: 4.0; Arr-AP2 CP1: 2.6; GST GSH counter: 4.9

Results for Cn1ccc(C(=O)OCC(=O)Nc2cccc3ccccc23)n1 ?
Arrestin-AP2 inh: 59.4*; VLA-4 inh: 5.8; pCIP destab: 12.4; GASC-1 inh: -2.6; Arr-AP2 CP1: -5.8; GST GSH counter: -4.4

What do the screens show for `CCCS(=O)(=O)c1nc(S(=O)(=O)c2ccc(C)cc2)c(N2CCC(O)CC2)s1`?
Arrestin-AP2 inh: -12.8; VLA-4 inh: 10.9; pCIP destab: -9.6; GASC-1 inh: -26.8

How did N#Cc1c(NC(=O)CSc2ncnc3c2cnn3-c2ccccc2Cl)sc2c1CCCC2 do in these assays?
Arrestin-AP2 inh: 59.7*; VLA-4 inh: -4.9; GASC-1 inh: 0.8; Arr-AP2 CP1: -19.1; GST GSH counter: -0.1

Results for Cc1ccc(Cn2c(-n3nc(C)cc3C)nc3c2c(=O)[nH]c(=O)n3C)cc1 ?
Arrestin-AP2 inh: -4.4; VLA-4 inh: 5.2; pCIP destab: -7.0; GASC-1 inh: -22.8

What do the screens show for `CC1CCCN(C(=S)SCC(=O)c2cc(Br)cc(Br)c2O)C1` (stereo not drawn)?
Arrestin-AP2 inh: -4.1; VLA-4 inh: 6.5; pCIP destab: -8.3; GASC-1 inh: 3.5

What do the screens show for `Nc1nc(NCc2ccccc2)nc(NCCO)c1[N+](=O)[O-]`?
Arrestin-AP2 inh: 56.4*; VLA-4 inh: 1.9; pCIP destab: -0.1; GASC-1 inh: 6.8; Arr-AP2 CP1: -6.3; GST GSH counter: -7.5

How did Cc1cccc(NS(=O)(=O)c2cccc(C(=O)NCC(c3ccco3)N3CCCCC3)c2)c1 (stereo not drawn) do in these assays?
Arrestin-AP2 inh: 8.0; VLA-4 inh: 0.5; GASC-1 inh: 2.9

How did Oc1c(C=C2N=c3ccccc3=N2)sc(=S)n1C1CCCC1 do in these assays?
Arrestin-AP2 inh: 110.3*; VLA-4 inh: 7.4; pCIP destab: 3.9; GASC-1 inh: 21.4; Arr-AP2 CP1: -1.9; GST GSH counter: -0.7

How did O=C(Nc1cnccn1)Nc1ccccc1F do in these assays?
Arrestin-AP2 inh: -14.2; VLA-4 inh: -3.5; pCIP destab: 2.7; GASC-1 inh: -1.1; Arr-AP2 CP1: -5.8; GST GSH counter: 2.0

What do the screens show for `O=C(NCc1ccccc1)c1ccc2nc(N3CCOCC3)sc2c1`?
Arrestin-AP2 inh: -7.2; VLA-4 inh: 3.4; pCIP destab: -7.4; GASC-1 inh: -6.3

What do the screens show for `CCN(CC)S(=O)(=O)c1ccc2c(c1)nc(CCC(=O)Nc1cccc(C(F)(F)F)c1)n2CC`?
Arrestin-AP2 inh: 85.0*; VLA-4 inh: 13.4; pCIP destab: -2.1; GASC-1 inh: 2.2; Arr-AP2 CP1: 1.2; GST GSH counter: 1.9

Results for CN(C)c1ccc(/C=N\Nc2nc(-c3ccccc3)cc(=O)[nH]2)cc1 ?
Arrestin-AP2 inh: 102.1*; VLA-4 inh: 19.7; pCIP destab: 12.5; GASC-1 inh: -3.2; Arr-AP2 CP1: -2.4; GST GSH counter: -2.4

Results for COc1ccc(OC)c(NC(=O)CCc2nnc3ccc(NCc4ccco4)nn23)c1 ?
Arrestin-AP2 inh: -13.5; VLA-4 inh: -1.1; pCIP destab: 9.7; GASC-1 inh: 3.4

How did CCOc1ccc(S(=O)(=O)NCCC(=O)N2CCN(c3ncccn3)CC2)cc1 do in these assays?
Arrestin-AP2 inh: -16.0; VLA-4 inh: 0.0; GASC-1 inh: -4.4

Results for Cc1ccccc1-c1nc2ccccc2c(=O)n1/N=C/c1ccccc1[N+](=O)[O-] ?
Arrestin-AP2 inh: 25.1; VLA-4 inh: -0.1; pCIP destab: -5.8; GASC-1 inh: -3.3

What do the screens show for `CN1C2=CC=CC=CC2=[N+](C)C12C=CC(=[N+]([O-])[O-])C=C2[N+](=O)[O-]` (stereo not drawn)?
Arrestin-AP2 inh: 54.1*; VLA-4 inh: -0.9; pCIP destab: -1.5; GASC-1 inh: -14.6; Arr-AP2 CP1: 1.6; GST GSH counter: -7.4

Results for CC(=O)c1ccc(Oc2ccc(C(=O)c3ccc(C)c(C)c3)cc2[N+](=O)[O-])cc1 ?
Arrestin-AP2 inh: 0.2; VLA-4 inh: 2.5; pCIP destab: -4.5; GASC-1 inh: 0.3

Results for Cc1ccc(-c2nnc3ccc(SCC(=O)NCc4ccco4)nn23)cc1 ?
Arrestin-AP2 inh: 8.7; VLA-4 inh: 14.9; pCIP destab: 9.3; GASC-1 inh: 4.1

How did O=C(Cc1ccccc1F)Nc1ccc2c(c1)CCC2 do in these assays?
Arrestin-AP2 inh: 2.9; VLA-4 inh: 42.0; pCIP destab: 6.5; GASC-1 inh: 4.8

Results for O=C(Nc1ccc(F)cc1)Nc1cnccn1 ?
Arrestin-AP2 inh: 4.1; VLA-4 inh: -6.5; pCIP destab: -20.9; GASC-1 inh: -5.9; Arr-AP2 CP1: 2.1; GST GSH counter: -5.1

What do the screens show for `CCOc1ncccc1C(=O)Nc1ccc(OC)c(S(=O)(=O)N2CCOCC2)c1`?
Arrestin-AP2 inh: -0.1; Arr-AP2 CP1: 1.3; GST GSH counter: 3.5

How did CC(C)[C@H](NC(=O)N1CCC(Cc2ccccc2)CC1)C(=O)O do in these assays?
Arrestin-AP2 inh: 31.1; VLA-4 inh: -10.2; pCIP destab: -19.1; GASC-1 inh: 0.8

What do the screens show for `O=C(NC1=NCCS1)c1ccc(Cl)c(S(=O)(=O)N2CCOCC2)c1`?
Arrestin-AP2 inh: 56.5*; VLA-4 inh: 2.4; pCIP destab: -0.8; GASC-1 inh: 1.7; Arr-AP2 CP1: -0.8; GST GSH counter: -13.5

How did Cc1cccc(NC(=O)c2cccc(S(=O)(=O)Nc3ccccc3C(=O)O)c2)c1 do in these assays?
Arrestin-AP2 inh: 57.6*; VLA-4 inh: -5.7; pCIP destab: -10.1; GASC-1 inh: 9.0; Arr-AP2 CP1: -7.9; GST GSH counter: -7.3

What do the screens show for `COCCNC(=O)c1cccc(S(=O)(=O)N2CC3(C)CC2CC(C)(C)C3)c1` (stereo not drawn)?
Arrestin-AP2 inh: 62.6*; VLA-4 inh: 12.2; GASC-1 inh: -14.2; Arr-AP2 CP1: -2.2; GST GSH counter: 1.1

Results for O=C(Cn1cnc(S(=O)(=O)N2CCCC2)c1)Nc1ccc(OC(F)(F)F)cc1 ?
Arrestin-AP2 inh: 66.5*; VLA-4 inh: -0.1; pCIP destab: 11.9; GASC-1 inh: 1.5; Arr-AP2 CP1: 1.8; GST GSH counter: -4.7
